Assay results as given in BindingDB's records for doi:10.1021/np300893n (The University of Mississippi, 2013).

Biological target: Myc proto-oncogene protein (Homo sapiens, UniProt P01106)
Test: Inhibition of Myc signaling pathway in human HeLa cells assessed as inhibition of PMA induced luciferase treated 30 mins before induction
Outline: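 Reporter assay in cells transfected with pathway luciferase plasmids. Cells plated at 0.015 × 10⁶ per well in 10% FBS, switched after 24 h to DMEM with 1% FBS, then transfected. 24 h after transfection, compound (final 40, 60, 80 or 100 μM) was added, followed 30 min later by inducer (IL-6, TGF-β, wnt3a or PMA). Luciferase was read 4 or 6 h after induction (6 h for Notch, Wnt, Hedgehog). Value is the IC50 or the lowest concentration giving maximal 50–60% inhibition; two independent experiments.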

Sequence of Myc proto-oncogene protein (P01106 16-454): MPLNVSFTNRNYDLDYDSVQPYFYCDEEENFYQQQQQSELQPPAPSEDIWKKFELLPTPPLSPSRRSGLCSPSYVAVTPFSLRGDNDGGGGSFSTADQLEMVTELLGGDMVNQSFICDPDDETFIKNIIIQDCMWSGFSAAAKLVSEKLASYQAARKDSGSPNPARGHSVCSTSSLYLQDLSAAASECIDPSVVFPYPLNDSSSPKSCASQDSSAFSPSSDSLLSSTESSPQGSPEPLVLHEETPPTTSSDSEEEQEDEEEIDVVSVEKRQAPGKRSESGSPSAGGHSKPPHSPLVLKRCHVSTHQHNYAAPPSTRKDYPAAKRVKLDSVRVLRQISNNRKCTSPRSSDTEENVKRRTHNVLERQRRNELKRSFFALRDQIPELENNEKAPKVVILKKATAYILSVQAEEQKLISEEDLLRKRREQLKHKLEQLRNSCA

## COc1cc(/C=C\c2ccc(OC)c(OC)c2)cc(OC)c1 [(Z)-3,4,3'',5''-Tetramethoxystilbene]
  IC50: 60 µM
